Measured values collected from several papers.
Target: Epithelial discoidin domain-containing receptor 1 (DDR1, Homo sapiens, UniProt Q08345)

Structure (SMILES) | assay | conditions | remaining binding [%]
CS(=O)(=O)N1CCCC(NC(=O)[C@H](CCC2CCCCC2)NC(=O)c2ccc(CNc3ncnc4c3nnn4-c3ccccc3)cc2)C1 (some centres unmarked) | cell-free assay, competition with immobilised ligand | 0.1 µM | 89
F[C@@H]1CCN(c2nccc(-c3cnn4ncccc34)n2)C1 | binding | 1 µM | 83
C[C@@H](c1ccc(-n2cnc3c(N)ncnc32)cc1)N1CCc2nn(C)c(Cc3ccccc3)c2C1=O | binding, competition with immobilised ligand | 0.1 µM | 8.9
COc1cnc(Nc2cccc(S(N)(=O)=O)c2)nc1N1CCN(c2ccccc2)C(=O)C1 | binding, competition with immobilised ligand | 1 µM | 100
CC(C)(O)c1cncc(-c2nc3ccc(F)cc3n2C2CC2)c1 | cell-free assay, competition with immobilised ligand | 1 µM | 100
O=C(NCCCN1CCOCC1)c1ccc(Nc2nccc(-c3cc4ccccc4s3)n2)cc1 | binding, competition with immobilised ligand | 1 µM | 20
O=C(Nc1c[nH]nc1C(=O)NC1CCNCC1)c1cc(F)cc(F)c1 | binding, competition with immobilised ligand | 1 µM | 100
C[C@@H]1CCN(c2nccc(-c3cnn4ncccc34)n2)C1 | binding | 1 µM | 100
C=CC(=O)N1CCC(C(=O)NCC(=O)N2CCN(c3nc(-c4cnc(N)nc4C(F)F)nc(N4CCOCC4)n3)CC2)CC1 | binding, competition with immobilised ligand | 1 µM | 100
CC(=O)Nc1c(C(C)=O)c(=O)n(C)c2nc(-c3ccc(Cl)cc3Cl)c(-c3ccc(Cl)cc3)cc12 | cell-free assay, competition with immobilised ligand | 1 µM | 100
N[C@H]1CCN(c2nccc(-c3cnn4ncccc34)n2)C1 | binding | 1 µM | 100
O=C(c1ccc(Nc2nccc(-c3cc4ccccc4s3)n2)cc1)N1CCC(N2CCCC2)CC1 | binding, competition with immobilised ligand | 1 µM | 2.1
CC(=O)c1c(NS(C)(=O)=O)c2cc(-c3ccc(Cl)cc3)c(-c3ccc(Cl)cc3Cl)nc2n(C)c1=O | cell-free assay, competition with immobilised ligand | 1 µM | 100
CN(CCCC(F)(F)F)c1nccc(-c2cnn3ncccc23)n1 | binding | 1 µM | 100
CNC(=O)c1ccc(Nc2ncc(C(F)(F)F)c(NCc3nccnc3N(C)S(C)(=O)=O)n2)cc1 | cell-free assay, competition with immobilised ligand | 0.1 µM | 100
CC1CCCN1c1nccc(-c2cnn3ncccc23)n1 (centres unmarked) | binding | 1 µM | 94
CS(=O)(=O)c1cc(C2(NC(=O)c3cncc4c3cnn4-c3ccc(F)cc3)CC2)ccn1 | cell-free assay, competition with immobilised ligand | 1 µM | 100
CN(C)c1nccc(-c2cnn3ncccc23)n1 | binding | 1 µM | 100
O=C(c1ccc(Nc2ncc(Cl)c(-c3ccc(Cl)s3)n2)cc1)N1CCC(N2CCCC2)CC1 | binding, competition with immobilised ligand | 1 µM | 12
FC(F)(F)Oc1cccc(-c2cnc3ccc(-c4ccncc4)nn23)c1 | cell-free assay, competition with immobilised ligand | 5 µM | 48
